Results published in article PMC6307981 (Journal of Pharmaceutical Sciences, 2019).

Tests used:
[1] = Metabolic stability in human liver microsomes; format: in vitro ADME
How it was run: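 Incubated with 0.5 mg/mL human liver microsomes at 1 μM compound in 100 mM KPO4, pH 7.4, started with 1 mM NADPH. Aliquots at 0, 5, 10, 20, 40 and 60 min quenched in cold acetonitrile. Parent remaining measured by LC-MS/MS.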

[2] = Equilibrium solubility of the crystalline compounds; format: physicochemical; conditions: 37°C, >24 h, mean ± s.d., n = 3, LLOQ 1 μg/mL
How it was run: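 Excess crystalline solid (2-3 mg per 1 mL) in water held at 37°C for >24 h. Supernatant cleared by centrifugation at 30,279 × g for ≥20 min, then quantified by HPLC-UV: isocratic C18 column at 50°C, acetonitrile/water 80:20 or 70:30 depending on compound, 1 mL/min, detection at 280 nm, calibration against acetonitrile standards.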

[3] = format: in vivo, rats (male; Sprague-Dawley); conditions: rat
How it was run: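 Male Sprague-Dawley rats, lightly isoflurane-anaesthetised, got 250 μL dosing solution intratracheally by catheter to the tracheal bifurcation at 0.067, 0.12 or 0.28 mg/kg. Plasma, lung and, in one study, BAL sampled to 24 or 48 h and assayed by LC-MS. Four-compartment model with central lung fixed at 2 g and BAL plus lung summed. M3 used for <LLOQ data; VPC; apparent parameters scaled to 0.3 kg.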

[4] = from human liver microsomes data
[5] = intratracheal, apparent parameter of final model, scaled to 0.3 kg
[6] = intratracheal, final model, scaled to 0.3 kg

CLH (hepatic clearance) [1, 4]: 747.9 mL/min
EH (hepatic extraction ratio) [1, 4]: 0.50
CLint (intrinsic clearance) ([1]; human liver microsomes, 1 μM compound): 1491.7 mL/min
half-life at 1 μM ([1]; human, liver microsomes, pH 7.4): 54.4 min
Solubility in water [2]: <LLOQ
Time of distribution equilibrium (lung, BAL, plasma) ([3]; intratracheal 0.067 mg/kg): 2 h
CLC, clearance central [3, 5]: 0.0745 L/h
CLLP, clearance lung to plasma [3, 5]: 0.0175 L/h
VC, volume of distribution central [3, 5]: 0.0855 L
FBAL, fraction in BAL ([3]; intratracheal, final model (Table 5)): 0.980%
QL, intercompartmental clearance lung [3, 6]: 0.00596 L/h
VLP, volume of distribution deep lung [3, 6]: 0.0582 L
Structure (SMILES): CCCCCCCCCc1nc2cc(Cl)ccc2c(=O)n1N [SEN001, 3-amino-7-chloro-2-nonylquinazolin-4(3H)-one]
